ChEMBL document CHEMBL5038602, “Potent Lys Patch-Containing Stapled Peptides Targeting PCSK9” (J Med Chem, 2021)
Positions of bridges follow the written chain, without caps; N, C: chain ends. Residues, ends and D or L forms follow the SMILES beside them.

Columns and labels:
[1] = target: Proprotein convertase subtilisin/kexin type 9 (Homo sapiens, UniProt Q8NBP7); assay: Binding affinity to human PCSK9 by surface plasmon resonance
How it was run: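 Recombinant human His-tagged PCSK9 (Gln31–Gln692, HEK293-expressed) at 14 µg/mL amine-coupled onto Ni-NTA chip, ~1000–4000 RU. Buffer 25 mM Tris-HCl, 5 mM CaCl2, 100 mM NaCl, 0.01% P20, pH 7.5, 5% DMSO in running buffer. 25°C. Double-referenced sensorgrams; KD from steady-state equilibrium responses fit to a 4-parameter model, or kinetics fit 1:1.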

[2] = Reversal of LDL uptake in human HepG2 cells for 2 hrs preincubation with PCSK9 followed by LDL addition and measured after 4 hrs by fluorimetry method relative to control; assay type: functional, cell-based
How it was run: (§1)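 HepG2 cells seeded 40000/well, serum-starved 24 h in DMEM with 5% LPDS. Human His-PCSK9 (20–50 nM) preincubated 30–60 min at room temperature ± compounds (10 µM to 0.0001 µM, 0.1% DMSO). Cells then exposed 2 h at 37°C. LDL-BODIPY added to 10 µg/mL final for 4 h. Fluorescence read at ex 480/em 520 nm. Expressed as % maximal LDL-BODIPY incorporation; EC50 by non-linear fit.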

[3] = Reversal of LDL uptake in human HepG2 cells at 10 uM for 2 hrs preincubation with PCSK9 followed by LDL addition and measured after 4 hrs by fluorimetry method relative to control; assay type: functional; details: time 6 hrs; how it was run: as §1
[4] = Effect on mast cell degranulation in human LAD2 cells assessed as CCL3 release measured after 2 hrs by Luminex bead based assay; assay type: functional; details: for EC50: Homo sapiens, LAD2, 2 h; for Emax: time 2 hrs
How it was run: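 LAD2 human mast cells in StemPro 34 medium, 0.2×10^6 cells/well. Supernatant CCL3 quantified by Luminex magnetic bead kit.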

HepG2 = assay: Cytotoxicity against human HepG2 cells assessed as reduction in cell viability at 0.4 to 10 uM for 48 hrs by SRB assay; assay type: toxicity, cell-based; details: hepg2, 48 h, dose 0.4-10 µM
How it was run: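 HepG2 cells seeded 2000/well 24 h before treatment. Compounds at 0.4, 1.1, 3.3 and 10 µM in DMEM, 48 h at 37°C. SRB staining 30 min at 37°C, dye dissolved in 10 mM Tris base, absorbance at 560 nm. Triplicate wells averaged and normalized to untreated cells.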

Chain of Proprotein convertase subtilisin/kexin type 9 (Q8NBP7 31-152 limits assumed): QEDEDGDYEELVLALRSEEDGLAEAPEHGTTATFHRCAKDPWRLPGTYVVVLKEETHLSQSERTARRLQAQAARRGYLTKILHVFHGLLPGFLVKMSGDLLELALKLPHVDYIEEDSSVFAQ
Chain of Proprotein convertase subtilisin/kexin type 9 (Q8NBP7 153-692 limits assumed): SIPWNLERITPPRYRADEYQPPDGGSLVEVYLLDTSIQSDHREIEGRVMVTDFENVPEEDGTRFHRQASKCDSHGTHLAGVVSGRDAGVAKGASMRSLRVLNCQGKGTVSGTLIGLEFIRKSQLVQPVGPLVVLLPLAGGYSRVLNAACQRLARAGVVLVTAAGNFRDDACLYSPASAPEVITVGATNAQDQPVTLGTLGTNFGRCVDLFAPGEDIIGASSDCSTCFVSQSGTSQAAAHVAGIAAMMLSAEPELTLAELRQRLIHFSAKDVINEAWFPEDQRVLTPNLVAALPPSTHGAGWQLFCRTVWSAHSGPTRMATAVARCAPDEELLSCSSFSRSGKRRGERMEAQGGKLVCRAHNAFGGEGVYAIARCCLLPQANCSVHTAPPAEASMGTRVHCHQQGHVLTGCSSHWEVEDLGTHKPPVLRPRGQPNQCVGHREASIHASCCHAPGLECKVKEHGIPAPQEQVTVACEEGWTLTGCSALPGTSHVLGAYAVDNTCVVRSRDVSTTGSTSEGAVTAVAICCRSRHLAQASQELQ

Kd [1]	EC50 [2]	EC50 [4]	Structure (SMILES)	Activity [3]	Emax [4]	Activity (HepG2)
9700 nM	6000 nM	> 5000 nM	CC(=O)N[C@H](C(=O)N[C@H](C(=O)N[C@@H](Cc1ccccc1)C(=O)N[C@H](C(=O)N[C@@H](CO)C(=O)N[C@@H](Cc1c[nH]c2ccccc12)C(=O)N[C@@H](CCC(=O)O)C(=O)N[C@@H](CCC(=O)O)C(=O)N[C@@H](Cc1ccc(O)cc1)C(=O)N[C@@H](CC(C)C)C(=O)N[C@@H](CC(=O)O)C(=O)N[C@@H](Cc1c[nH]c2ccccc12)C(=O)N[C@H](C(N)=O)C(C)C)[C@@H](C)O)C(C)C)[C@@H](C)O	56.5%	116.7 pg/mL	Non-Toxic
6 nM	175 nM	2200 nM	CC(=O)N[C@@H](Cc1cnc[nH]1)C(=O)N[C@H](C(=O)N[C@@H](Cc1ccccc1)C(=O)N[C@@H](CCCCN)C(=O)N[C@@H](CO)C(=O)N[C@@H](Cc1c[nH]c2ccccc12)C(=O)N[C@H]1CCCCNC(=O)C[C@@H](C(=O)N[C@@H](Cc2c[nH]c3ccccc23)C(=O)N[C@H](C(=O)N[C@@H](CCCCN)C(=O)N[C@@H](CCCCN)C(=O)N[C@@H](CCCCN)C(=O)N[C@@H](CCCCN)C(=O)N[C@@H](CCCCN)C(=O)N[C@@H](CCCCN)C(N)=O)C(C)C)NC(=O)[C@H](CC(C)C)NC(=O)[C@H](Cc2ccc(O)cc2)NC(=O)[C@H](CCC(=O)O)NC1=O)C(C)C (Ac-HVFKSWKEYLDWVKKKKKK-NH2; lactam 7-11)		1483.2 pg/mL	Non-Toxic
